Screening data from PubChem BioAssay.
DNA FID counter-1: compounds displacing fluorescent DNA intercalator, primary screen, artefact control for HCV NS3 helicase inhibitor project, biochemical, FID fluorescence | DNA fluorescent intercalator displacement | inhibition, % at 7.9 µM | 290,000 compounds, 0.17% hits | AID 1845, 2009;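 note: 0% = vehicle and 100% = reference compound; higher means more ethidium bromide displaced from hairpin DNA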
HCV NS3 hel inh: inhibitors of HCV NS3 helicase, primary screen, biochemical, Cy5 molecular beacon fluorescence. Hepatitis C virus NS3 helicase. NS3 helicase DNA unwinding. inhibition, % at 10.9 µM. 290,000 compounds, 0.56% hits. AID 1800, 2009;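 active = inhibition above the mean of all tested compounds plus 3 SD, set per campaign, cut at about 35% in these data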;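 note: 0% = DMSO wells and 100% = thioflavine S control wells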
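System: NS3 helicase fragment of HCV / Schedule: 1 h at 25 °C / Control set: DMSO alone as 0% and 110 µM thioflavine S as 100% / Reagent: Cy5/quencher beacon DNA duplex and ATP to start / Technique: Cy5 fluorescence / Replication: singlicate / Evaluation: % inhibition of end-to-start signal ratio versus controls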
VIM-2 inh: VIM-2 metallo-beta-lactamase inhibitors, primary screen, biochemical, epi-absorbance readout, Pseudomonas aeruginosa enzyme | AID 1527, 2009 | inhibition, % at 5.6 µM | 290,000 compounds, 0.89% hits | purified VIM-2, nitrocefin hydrolysis, epi-absorbance fluorescence;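 active = inhibition above the mean of all tested compounds plus 3 SD, cutoff set per screening run, cut at about 7.5% in these data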;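 note: red hydrolysis product quenches plate fluorescence so inhibitors raise well fluorescence; 0% = enzyme with DMSO and 100% = DMSO without enzyme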
IMP-1 inh: IMP-1 metallo-beta-lactamase inhibitors, primary screen, biochemical, epi-absorbance readout, Pseudomonas aeruginosa enzyme. purified IMP-1, nitrocefin hydrolysis, epi-absorbance fluorescence. inhibition, % at 5.6 µM. 290,000 compounds, 0.45% hits;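 active = inhibition above the mean plus 3 SD of all compounds in the same screening run, cut at about 4.5% in these data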;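 note: 0% = IMP-1 with DMSO and 100% = DMSO wells lacking enzyme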
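System – purified recombinant IMP-1 beta-lactamase · Input – IMP-1 dispensed at 0.2 nM · Timing – 15 min preincubation plus 25 min reaction at 25 °C · Signal – Epi-absorbance fluorescence, 480 nm excitation, 530 nm emission · Measure – percent IMP-1 inhibition derived from blank-referenced optical density · Controls – Enzyme-plus-DMSO low control, enzyme-free DMSO high control · Replication – singlicate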
NS3 helicase cf: HCV NS3 helicase inhibitors, retest, confirmation, biochemical, Cy5 molecular beacon fluorescence, triplicate | shares compounds with HCV NS3 hel inh | NS3 helicase DNA unwinding | inhibition, % at 10.9 µM | 1,600 compounds, 31% hits;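 active = inhibition above the mean of all tested compounds plus 3 SD, cutoff set per campaign, cut at about 36% in these data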
DNA FID counter-2: compounds displacing fluorescent DNA intercalator, artefact control for HCV NS3 helicase inhibitor project, biochemical, FID fluorescence, triplicate; shares compounds with HCV NS3 hel inh; DNA fluorescent intercalator displacement; inhibition, % at 7.9 µM; 1,600 compounds, 4% hits;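 note: 0% = vehicle and 100% = reference compound; higher means more displacement of ethidium bromide from the DNA hairpin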
FID counter DR: compounds displacing fluorescent intercalator from DNA, dose response, counter-screen for HCV NS3 helicase inhibitor project, biochemical, fluorescence. fluorescent intercalator displacement from DNA. IC50, µM. shares compounds with HCV NS3 hel inh. 120 tested, under 10 active; call rule not given here
Starred values were filed as active, the others as inactive; nt = no result given. Rows were chosen to be rich in hits. Some 1.9% of all compounds tested hit in one or more screens of this group. Cut-off read from the data, not from the text of the source, unless noted: active = inhibition above about 37%; inactive = the rest.

SMILES | DNA FID counter-1 | HCV NS3 hel inh | VIM-2 inh | IMP-1 inh | NS3 helicase cf | DNA FID counter-2 | others
COc1ccccc1N1CCN(C2CCCN(C(=O)c3ccccn3)C2)CC1 (configuration not stated) | -14 | 0 | 0 | -2 | nt | nt
CCCCNC(=O)c1c(O)c2cccc3c2n(c1=O)CCC3 | -2 | -1 | -3 | -3 | nt | nt
CCOC(=O)Nc1ccc([N+](=O)[O-])cc1OC | 0 | 42* | -1 | -2 | -12 | 0
COc1cccc([C@@H]2Oc3ccc(OC)cc3C(=O)[C@H]2OC(=O)NCc2ccc3c(c2)OCO3)c1 | -33 | -18 | -2 | -3 | nt | nt
Fc1ccccc1/C=N/n1c(COc2ccccc2)n[nH]c1=S | -20 | 50* | 0 | 1 | 9 | -12
Cc1c(CC(=O)N[C@@H](CCCNC(N)=O)C(=O)O)c(=O)oc2cc3oc4c(c3cc12)CCCC4 | -37 | 22 | -2 | -3 | nt | nt
CN(C)c1ccc(O)c2c1CC1CC3[C@@H](N(C)C)C(=O)C(C(N)=O)=C(O)[C@]3(O)C(=O)C1=C2O (some centres not stated) | -10 | 39* | 0 | 3 | 36* | 16 | FID counter DR=>79
Cc1nc2nc(C)c(NS(=O)(=O)c3ccc(Cl)s3)c(=O)n2[nH]1 | -2 | 5 | -1 | -1 | nt | nt
O=C(O)c1ccc2c(c1)C(=O)N(c1nccs1)C2=O | 3 | 8 | -3 | -5 | nt | nt
CC(CC(=O)O)CC(=O)Nc1cc(C(F)(F)F)cc(C(F)(F)F)c1 (configuration not stated) | -9 | 45* | -2 | -1 | 5 | 5
CCOc1ccc(Nc2cc(C)c3ccccc3n2)cc1 | -8 | -24 | 3 | -1 | nt | nt
COC/C=C/C1=CC2=CC(=O)C(C)(OC(=O)c3cnc4ccccc4n3)C(=O)C2=CN1c1ccc(CO)cc1 (configuration not stated) | -13 | 50* | -1 | -4 | 42* | 22
COc1cccc(C(N)=O)c1OC(=O)Cc1ccccc1F | -3 | 40* | -4 | -2 | 2 | 13
Cc1ccc(-n2nnnc2SCc2ccc(C(=O)O)cc2)cc1C | -32 | 37* | -3 | -5 | -14 | -7
COCCNC(=O)c1cc2cc3ccc(OC)cc3nc2o1 | -16 | 18 | -7 | -4 | nt | nt
c1ccc2c(NCCCN3CCOCC3)c3ccccc3nc2c1 | 27 | 9 | 4 | 1 | nt | nt
COc1ccccc1COc1ccc2c(C)c(CC(=O)O)c(=O)oc2c1C | -16 | 48* | -3 | 0 | 15 | -21
N=c1sccn1CC(=O)Nc1ccc(SC(F)F)cc1 | 10 | -15 | 0 | -1 | nt | nt
COc1ccc(CS(=O)(=O)c2ncn[nH]2)cc1 | -3 | -8 | -1 | -2 | nt | nt
O=C(NN1C(=O)/C(=C/C=C/c2ccco2)SC1=S)c1ccncc1 | -11 | 40* | -3 | -4 | 78* | 7
CCN(CC)c1ccc(N=Cc2ccc([N+](=O)[O-])o2)cc1 | -5 | 57* | 2 | -2 | 6 | 17
NC(=O)Cn1c(=O)n(Cc2ccco2)c(=O)c2c3c(sc21)CCCCC3 | -15 | 39* | -2 | 1 | 5 | -13
COCCNC(=O)c1c[nH]n2c(=O)cc(C3CCN(C(=O)OC(C)(C)C)CC3)nc12 | -58 | 41* | 1 | -1 | -8 | -27
O=C(NCc1cccs1)C1CC(=O)N(c2ccc(Cl)cc2)C1 (configuration not stated) | -10 | -11 | 0 | -3 | nt | nt
N#C/C(=C\c1ccc(OCc2ccc(F)cc2)cc1)C(=O)Nc1cccc(C(=O)O)c1 | -4 | 10 | -3 | -2 | nt | nt
SMILES | DNA FID counter-1 | HCV NS3 hel inh | VIM-2 inh | IMP-1 inh | NS3 helicase cf | DNA FID counter-2 | others
O=C(Nc1nc(-c2ccco2)c(-c2ccco2)s1)C1CC(=O)N(c2ccc3c(c2)OCCO3)C1 (configuration not stated) | -13 | 40* | -3 | -2 | 72* | 28 | FID counter DR=>79
Oc1ccccc1N1CCN(C(c2ccccc2)c2ccccc2)CC1 | -19 | 2 | -2 | -3 | nt | nt
NC(=O)N/N=C/c1ccc(N2CCOCC2)s1 | -8 | -7 | -5 | -4 | nt | nt
COc1ccc(C(=O)CC(=O)C(=O)Nc2ccc(C)cc2Cl)cc1 | -8 | 38* | -2 | -1 | -30 | 3
COc1ccc(CC(=O)N2CCN(C(=O)Cc3ccc(OC)cc3)CC2)cc1 | -21 | -5 | 1 | -5 | nt | nt
Cc1cccc2nc(-c3ccco3)oc(=O)c12 | 3 | -3 | 7 | -1 | nt | nt
Cc1cc(NC(=O)c2ccc3c(c2)OCCO3)no1 | -2 | -1 | -2 | -3 | nt | nt
O=C(CN1CCN(CCN2C(=O)c3cccc4cccc(c34)C2=O)CC1)c1ccc(Cl)cc1 | 2 | -23 | 5 | -5 | nt | nt
CCCCCCOc1ccc(C(=O)O)cc1C#N | -25 | 38* | 3 | -1 | 16 | -8
Cn1nnnc1SCc1nc2scc(-c3ccc(Cl)cc3)c2c(=O)[nH]1 | -8 | 42* | -3 | -3 | -17 | 1
Cc1ccc(C(=O)/C=C/c2cc(Br)cc(Br)c2O)o1 | -25 | 37* | -6 | -3 | 48* | 8 | FID counter DR=>79
CC(Nc1ccc(F)cc1)=[N+](C)CCNS(=O)(=O)c1ccc(Cl)cc1 | 2 | 1 | -2 | -3 | nt | nt
Oc1c(Br)cc(Br)cc1/C=N/NC(=S)N[C@H]1CC2C=CC1C2 (some centres not stated) | -19 | 37* | -1 | 1 | 59* | 15 | FID counter DR=>79
CN=C1NN=C(c2cc(C)n(-c3c(C)n(C)n(-c4ccccc4)c3=O)c2C)CS1 | -11 | 19 | -3 | -1 | nt | nt
Cc1ccc(-n2nnnc2SCC(=O)Nc2ccc(N3CCN(C)CC3)cc2)c(C)c1 | 20 | -80 | -2 | -1 | nt | nt
